Assay results taken from ChEMBL document CHEMBL1149691, “Identification of a novel class of selective Tpl2 kinase inhibitors: 4-Alkylamino-[1,7]naphthyridine-3-carbonitriles” (Bioorg Med Chem, 2007).
Active and inactive are the calls of the source. The rule behind the calls is not given here.

Experiments:
[1] = Inhibition of Tpl2 kinase assessed as MEK phosphorylation by ELISA; set-up: species or system Homo sapiens
Procedure, shortened: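 Tpl2 (0.4 nM) incubated with 35 nM GST-MEK1 substrate and 50 µM ATP in pH 7.2 Mops buffer with MgCl2, DTT, β-glycerophosphate, EGTA and orthovanadate, 1 h at 30 °C, 1% DMSO final; stopped with EDTA. GST-MEK1 captured on anti-GST plates, phospho-Ser217/221 detected by anti-phospho-MEK1 and Eu-labelled secondary (DELFIA); IC50 by curve fitting.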

Monocyte = assay: Inhibition of LPS-induced TNFalpha production in human monocytes; assay type: functional, cell-based
Procedure, shortened: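 Monocytes enriched from buffy coat by antibody-cocktail negative selection and two Histopaque-1077 separations, plated at 800,000 cells/well in RPMI/0.5% FBS at 37 °C/5% CO2. Compounds in DMSO added 30 min before LPS at 10 ng/mL, ~3 h incubation; supernatant TNF-α by ELISA or electrochemiluminescence.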

Blood = assay: Inhibition of LPS-induced TNFalpha production in human blood; assay type: functional, tissue-based
Procedure, shortened: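 Heparinized blood from healthy male volunteers diluted 1–5 in RPMI/3% FCS at 37 °C; compounds (in DMSO, 1.0% final) added 30 min before LPS at 10 ng/mL, ~3 h incubation. Plasma TNF-α measured by ELISA or electrochemiluminescence.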

[2] = biological target: Epidermal growth factor receptor (Homo sapiens, UniProt P00533); assay: Inhibition of EGFR kinase autophosphorylation in A431 cells
Sequence of Epidermal growth factor receptor (P00533 whole entry): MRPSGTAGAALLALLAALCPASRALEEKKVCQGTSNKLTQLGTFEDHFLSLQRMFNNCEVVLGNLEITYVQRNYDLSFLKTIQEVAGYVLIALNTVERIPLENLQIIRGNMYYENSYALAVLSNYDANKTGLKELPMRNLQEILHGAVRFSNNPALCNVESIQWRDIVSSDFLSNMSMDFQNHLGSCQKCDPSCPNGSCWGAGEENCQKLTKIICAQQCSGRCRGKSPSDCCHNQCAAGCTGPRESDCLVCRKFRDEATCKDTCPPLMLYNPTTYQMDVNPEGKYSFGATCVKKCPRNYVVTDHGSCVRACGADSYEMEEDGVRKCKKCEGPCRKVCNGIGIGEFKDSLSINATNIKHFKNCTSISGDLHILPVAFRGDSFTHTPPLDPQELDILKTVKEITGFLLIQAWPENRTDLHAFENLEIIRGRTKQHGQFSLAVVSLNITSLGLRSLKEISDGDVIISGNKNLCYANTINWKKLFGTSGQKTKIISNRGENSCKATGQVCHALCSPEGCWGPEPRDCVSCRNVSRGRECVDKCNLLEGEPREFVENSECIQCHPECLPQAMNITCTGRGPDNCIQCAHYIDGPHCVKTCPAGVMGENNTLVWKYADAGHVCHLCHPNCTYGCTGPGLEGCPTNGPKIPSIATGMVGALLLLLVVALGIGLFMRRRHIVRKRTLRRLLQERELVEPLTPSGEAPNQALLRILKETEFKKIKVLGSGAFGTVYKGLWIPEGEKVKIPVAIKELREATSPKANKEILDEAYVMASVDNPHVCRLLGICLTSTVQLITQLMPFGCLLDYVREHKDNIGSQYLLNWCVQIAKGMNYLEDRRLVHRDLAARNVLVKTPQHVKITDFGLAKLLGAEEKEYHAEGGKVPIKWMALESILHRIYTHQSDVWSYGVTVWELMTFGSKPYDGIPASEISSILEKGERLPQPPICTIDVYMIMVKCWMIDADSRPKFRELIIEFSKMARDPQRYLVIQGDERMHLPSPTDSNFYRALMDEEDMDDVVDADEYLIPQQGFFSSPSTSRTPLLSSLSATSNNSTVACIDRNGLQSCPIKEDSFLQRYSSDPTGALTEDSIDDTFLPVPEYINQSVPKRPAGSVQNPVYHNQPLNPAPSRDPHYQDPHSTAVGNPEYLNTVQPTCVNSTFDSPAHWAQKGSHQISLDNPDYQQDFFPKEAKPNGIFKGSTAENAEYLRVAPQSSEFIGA

[3] = Clearance in Sprague-Dawley rat; assay type: ADME, organism-based; conditions: in vivo
Protein kinase C (PKC) = assay: Inhibition of PKC; set-up: species or system Homo sapiens
[4] = Inhibition of S6 kinase; set-up: species or system Homo sapiens
[5] = Bioavailability in Sprague-Dawley rat; assay type: ADME, organism-based; conditions: in vivo
[6] = Inhibition of MEK; set-up: species or system Homo sapiens
[7] = biological target: MAP kinase-activated protein kinase 2 (Homo sapiens) (UniProt P49137); assay: Inhibition of MK2 at 40 uM
Sequence of MAP kinase-activated protein kinase 2 (Homo sapiens) (P49137 whole entry, looked up): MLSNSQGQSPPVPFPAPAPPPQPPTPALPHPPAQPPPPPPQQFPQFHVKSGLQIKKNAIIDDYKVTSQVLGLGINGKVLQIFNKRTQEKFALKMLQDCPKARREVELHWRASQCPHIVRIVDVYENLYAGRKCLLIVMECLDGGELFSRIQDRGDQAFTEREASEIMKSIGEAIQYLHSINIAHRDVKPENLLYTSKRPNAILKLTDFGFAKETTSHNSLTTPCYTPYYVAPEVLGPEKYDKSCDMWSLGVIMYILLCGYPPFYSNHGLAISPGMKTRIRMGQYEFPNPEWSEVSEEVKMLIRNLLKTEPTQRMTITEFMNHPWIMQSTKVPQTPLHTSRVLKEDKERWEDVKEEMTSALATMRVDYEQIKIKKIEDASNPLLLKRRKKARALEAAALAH

[8] = Inhibition of PKA; set-up: species or system Homo sapiens
Mus musculus [9] = assay: Inhibition of LPS-induced TNFalpha production in C57B1/6 mouse at 10 mg/kg, ip; assay type: functional; conditions: C57B1/6, ip, route intraperitoneal
Procedure, shortened: (§1)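 Female C57Bl/6 mice, 8–10 weeks old; compound (10 or 25 mg/kg) or vehicle given ip, then 1 h later LPS plus D-galactosamine in PBS ip (2 and […] final). Mice euthanized with CO2 1.5 h after challenge and bled by cardiac puncture; serum TNF-α compared with vehicle.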

MAP kinase p38 [10] = biological target: T1, MAP kinase p38 (Homo sapiens, UniProt O15264+Q15759+Q16539+P53778); assay: Inhibition of P-p38 kinase in human monocytes at 40 uM; assay type: cell-based
Homo sapiens = species on record: Homo sapiens; assay: Inhibition of CAMK2 at 40 uM
[11] = biological target: T2, Proto-oncogene tyrosine-protein kinase Src (Homo sapiens, UniProt P12931); assay: Inhibition of Src kinase
T2 sequence (P12931 2-536 limits assumed): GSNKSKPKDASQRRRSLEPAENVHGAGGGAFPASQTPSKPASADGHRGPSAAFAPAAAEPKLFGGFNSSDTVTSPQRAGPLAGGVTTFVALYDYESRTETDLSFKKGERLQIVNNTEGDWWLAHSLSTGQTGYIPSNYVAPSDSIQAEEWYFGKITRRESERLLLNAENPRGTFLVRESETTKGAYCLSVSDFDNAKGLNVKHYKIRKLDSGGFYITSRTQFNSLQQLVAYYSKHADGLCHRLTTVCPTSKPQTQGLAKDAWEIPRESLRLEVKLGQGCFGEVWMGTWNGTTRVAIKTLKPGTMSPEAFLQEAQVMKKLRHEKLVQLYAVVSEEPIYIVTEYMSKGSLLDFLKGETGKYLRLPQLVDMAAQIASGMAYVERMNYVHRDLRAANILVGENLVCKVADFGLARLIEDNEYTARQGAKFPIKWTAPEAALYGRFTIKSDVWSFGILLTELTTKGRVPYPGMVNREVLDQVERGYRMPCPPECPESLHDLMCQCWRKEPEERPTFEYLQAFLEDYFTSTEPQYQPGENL

MAP kinase p38 [12] = biological target: T1, MAP kinase p38; assay: Inhibition of p38 kinase; assay type: protein assay
Mus musculus [13] = assay: Inhibition of LPS-induced TNFalpha production in C57B1/6 mouse at 25 mg/kg, ip; assay type: functional; conditions: C57B1/6, ip, route intraperitoneal; procedure, shortened: as §1
[14] = biological target: T2, Proto-oncogene tyrosine-protein kinase Src; assay: Inhibition of Src kinase at 40 uM
MAP kinase p38 [15] = biological target: T1, MAP kinase p38; assay: Inhibition of P-p38 kinase in human monocytes; assay type: cell-based

Question: For `N#Cc1cnc2cnc(NCCN3CCOCC3)cc2c1Nc1cccc(C(=O)O)c1`, which IC50 [1] is on record?
Answer: > 10 µM

Question: Which IC50 [1] does the source give for `CS(=O)(=O)c1cccc(CNc2ccc3ncc(C#N)c(NC4CCCC4)c3c2)c1` here?
Answer: 2.9 µM

Question: With `CCC(C)(C)Nc1c(C#N)cnc2cnc(NCc3cccnc3)cc12` as the compound, how does the IC50 [1] read?
Answer: 0.36 µM

Question: What about the IC50 (Monocyte) of the same compound?
Answer: 0.8 µM

Question: And the IC50 (Blood)?
Answer: 4.5 µM

Question: What about the IC50 [2] of the same compound?
Answer: > 40 µM

Question: With `N#Cc1cccc(CNc2ccc3ncc(C#N)c(NC4CCCC4)c3c2)c1` as the compound, how does the IC50 [1] read?
Answer: 2.2 µM

Question: Which IC50 [1] does the source give for `N#Cc1cnc2ccc(NCCN3CCOCC3)cc2c1Nc1ccc(F)c(Cl)c1` here?
Answer: 1 µM

Question: With `CC(C)(C)Nc1c(C#N)cnc2ccc(NCc3ccc(S(N)(=O)=O)cc3)cc12` as the compound, how does the IC50 [1] read?
Answer: 7.3 µM

Question: With `C[C@@H](Nc1cc2c(Nc3ccc(F)c(Cl)c3)c(C#N)cnc2cn1)c1ccccc1` as the compound, how does the IC50 [1] read?
Answer: 0.05 µM

Question: For `N#Cc1cnc2ccc(NCCN3CCOCC3)cc2c1NC1CCCC1`, which IC50 [1] is on record?
Answer: 19.7 µM

Question: Which IC50 [1] does the source give for `CC(C)(C)Nc1c(C#N)cnc2cnc(NCc3cccnc3)cc12` here?
Answer: 0.63 µM

Question: What about the IC50 (Monocyte) of the same compound?
Answer: 0.6 µM

Question: What about the IC50 (Blood) of the same compound?
Answer: 4.2 µM

Question: What about the IC50 [2] of the same compound?
Answer: > 40 µM

Question: And the clearance [3]?
Answer: 50 mL/min/kg

Question: With `N#Cc1cnc2cnc(NCCN3CCOCC3)cc2c1Nc1ccc(Oc2ccccc2)cc1` as the compound, how does the IC50 [1] read?
Answer: 0.38 µM

Question: With `N#Cc1cnc2ccc(NCCN3CCOCC3)cc2c1Nc1ccc(Oc2ccccc2)cc1` as the compound, how does the IC50 [1] read?
Answer: 0.25 µM

Question: With `N#Cc1cnc2ccc(NCc3ccc(S(N)(=O)=O)cc3)cc2c1NC1CCCC1` as the compound, how does the IC50 [1] read?
Answer: 7.3 µM

Question: Which IC50 [1] does the source give for `CC(C)(C)Nc1c(C#N)cnc2ccc(NCc3cccc(C#N)c3)cc12` here?
Answer: 1.7 µM

Question: Which IC50 [1] does the source give for `N#Cc1cnc2ccc(NCc3cccc[n+]3[O-])cc2c1NC1CCCC1` here?
Answer: 1.3 µM

Question: Which IC50 [1] does the source give for `N#Cc1cnc2ccc(NCc3ccn[nH]3)cc2c1NC1CCCC1` here?
Answer: 1.6 µM

Question: With `C[C@H](Nc1cc2c(N(C)C3CCCCCC3)c(C#N)cnc2cn1)c1ccccc1` as the compound, how does the IC50 [1] read?
Answer: > 40 µM

Question: For `N#Cc1cnc2ccc(NCc3ccccc3)cc2c1NC1CCCC1`, which IC50 [1] is on record?
Answer: 21 µM

Question: With `N#Cc1ccccc1CNc1ccc2ncc(C#N)c(NC3CCCC3)c2c1` as the compound, how does the IC50 [1] read?
Answer: 1.7 µM

Question: For `CC(C)(C)Nc1c(C#N)cnc2ccc(NCc3cccc(S(C)(=O)=O)c3)cc12`, which IC50 [1] is on record?
Answer: 2.9 µM

Question: With `N#Cc1cnc2cnc(NCCN3CCOCC3)cc2c1Nc1cccc(C(N)=O)c1` as the compound, how does the IC50 [1] read?
Answer: > 10 µM

Question: Which IC50 [1] does the source give for `N#Cc1cnc2cnc(NCCN3CCOCC3)cc2c1Nc1ccc(F)cc1` here?
Answer: 10.7 µM

Question: For `N#Cc1cnc2cnc(NCc3cccnc3)cc2c1NC1CCNCC1`, which IC50 [1] is on record?
Answer: > 40 µM

Question: With `N#Cc1cnc2cnc(Nc3ccc(F)c(Cl)c3)cc2c1NC1CCCC1` as the compound, how does the IC50 [1] read?
Answer: 8 µM

Question: Which IC50 [1] does the source give for `N#Cc1cnc2ccc(NCc3cccnc3)cc2c1NC1CCCCCC1` here?
Answer: 2.6 µM

Question: With `N#Cc1cnc2ccc(NCc3cccnc3)cc2c1NC1CCCC1` as the compound, how does the IC50 [1] read?
Answer: 2.4 µM

Question: Which IC50 [1] does the source give for `CS(=O)(=O)Nc1cccc(Nc2c(C#N)cnc3cnc(NCCN4CCOCC4)cc23)c1` here?
Answer: > 10 µM

Question: For `N#Cc1cnc2cnc(NCc3cccnc3)cc2c1NC1CCCCCC1`, which IC50 (Protein kinase C (PKC)) is on record?
Answer: > 40 µM

Question: What about the IC50 [1] of the same compound?
Answer: 0.16 µM

Question: What about the IC50 (Monocyte) of the same compound?
Answer: 0.5 µM

Question: What about the IC50 [4] of the same compound?
Answer: > 40 µM

Question: And the IC50 (Blood)?
Answer: 4.5 µM

Question: What about the bioavailability [5] of the same compound?
Answer: 14%

Question: And the IC50 [6]?
Answer: > 40 µM

Question: What about the Activity [7] of the same compound?
Answer: inactive

Question: What about the IC50 [8] of the same compound?
Answer: > 40 µM

Question: And the inhibition in vivo at 10 mg/kg (Mus musculus [9])?
Answer: 86%

Question: And the Activity (MAP kinase p38 [10])?
Answer: inactive

Question: And the IC50 [2]?
Answer: > 20 µM

Question: And the Activity (Homo sapiens)?
Answer: inactive

Question: What about the IC50 [11] of the same compound?
Answer: 38 µM

Question: What about the clearance [3] of the same compound?
Answer: 30 mL/min/kg

Question: For `N#Cc1cnc2cnc(NC3CCCC3)cc2c1Nc1ccc(F)c(Cl)c1`, which IC50 [1] is on record?
Answer: 7.6 µM

Question: For `N#Cc1cnc2cnc(NCc3cccnc3)cc2c1NC1CCCCC1`, which IC50 [1] is on record?
Answer: 0.47 µM

Question: What about the IC50 (Monocyte) of the same compound?
Answer: 0.5 µM

Question: What about the IC50 (Blood) of the same compound?
Answer: 4.7 µM

Question: And the IC50 [2]?
Answer: > 40 µM

Question: Which IC50 [1] does the source give for `C#CC(C)(C)Nc1c(C#N)cnc2cnc(NCc3cccnc3)cc12` here?
Answer: 0.27 µM

Question: And the IC50 (Monocyte)?
Answer: 2 µM

Question: And the Activity (Blood)?
Answer: inactive

Question: With `C[C@H](Nc1cc2c(NC3CCCCCC3)c(C#N)cnc2cn1)c1ccccc1` as the compound, how does the IC50 [1] read?
Answer: 0.92 µM

Question: Which IC50 [1] does the source give for `CC(C)(C)Nc1c(C#N)cnc2ccc(NCc3ccn[nH]3)cc12` here?
Answer: 1.6 µM

Question: With `N#Cc1cnc2cnc(NCCN3CCOCC3)cc2c1Nc1cccc(I)c1` as the compound, how does the IC50 [1] read?
Answer: 7.1 µM

Question: With `N#Cc1cnc2ccc(NCc3cccnc3)cc2c1Nc1ccc(F)c(Cl)c1` as the compound, how does the IC50 [1] read?
Answer: 0.018 µM

Question: With `N#Cc1cnc2cnc(NCCN3CCOCC3)cc2c1Nc1cccc(Oc2ccccc2)c1` as the compound, how does the IC50 [1] read?
Answer: 11.5 µM

Question: With `CC(C)(C)Nc1c(C#N)cnc2ccc(NCc3cccc[n+]3[O-])cc12` as the compound, how does the IC50 [1] read?
Answer: 1.3 µM

Question: For `N#Cc1cnc2cnc(NCCN3CCOCC3)cc2c1Nc1ccc(Nc2ccccc2)cc1`, which IC50 [1] is on record?
Answer: 7.6 µM

Question: Which IC50 [1] does the source give for `N#Cc1cnc2cnc(NCc3cccnc3)cc2c1NC1CCCC1` here?
Answer: 0.32 µM

Question: And the IC50 (Monocyte)?
Answer: 0.6 µM

Question: What about the IC50 (Blood) of the same compound?
Answer: 7.7 µM

Question: What about the IC50 [2] of the same compound?
Answer: > 40 µM

Question: And the clearance [3]?
Answer: 28 mL/min/kg

Question: What does the source list for `N#Cc1cnc2ccc(NCc3c[nH]cn3)cc2c1Nc1ccc(F)c(Cl)c1`?
Answer: IC50 (Protein kinase C (PKC)): > 10 µM; IC50 (MAP kinase p38 [12]): 30 µM; IC50 (Monocyte): 0.6 µM; IC50 [4]: > 10 µM; inhibition in vivo at 25 mg/kg (Mus musculus [13]): 71%; bioavailability [5]: 1%; IC50 [6]: 2.4 µM; Activity [7]: inactive; IC50 [8]: 5.84 µM; Activity [14]: inactive; IC50 (MAP kinase p38 [15]): 2.11 µM; Activity (Homo sapiens): inactive; clearance [3]: 97 mL/min/kg

Question: For `N#Cc1cnc2cnc(NCc3cccnc3)cc2c1NC1CC1`, which IC50 [1] is on record?
Answer: 2.8 µM

Question: What about the IC50 [2] of the same compound?
Answer: > 40 µM

Question: With `N#Cc1cnc2cnc(NCCN3CCOCC3)cc2c1Nc1ccc([N+](=O)[O-])cc1` as the compound, how does the IC50 [1] read?
Answer: 7 µM

Question: Which IC50 [1] does the source give for `CC(C)(C)Nc1cc2c(Nc3ccc(F)c(Cl)c3)c(C#N)cnc2cn1` here?
Answer: > 40 µM

Question: Which IC50 [1] does the source give for `N#Cc1cnc2cnc(NC3CCCCCC3)cc2c1Nc1ccc(F)c(Cl)c1` here?
Answer: 5.2 µM

Question: With `Cn1ccnc1CNc1ccc2ncc(C#N)c(NC3CCCC3)c2c1` as the compound, how does the IC50 [1] read?
Answer: 3 µM

Question: What does the source list for `N#Cc1cnc2cnc(NCc3cccnc3)cc2c1Nc1ccccc1`?
Answer: IC50 [1]: 0.4 µM; IC50 (Monocyte): 1.1 µM; IC50 (Blood): 20 µM; IC50 [2]: < 5 µM

Question: For `N#Cc1cnc2cnc(NCCN3CCOCC3)cc2c1Nc1ccc(F)c(F)c1`, which IC50 [1] is on record?
Answer: 3.6 µM

Question: With `N#Cc1cnc2cnc(NCc3cccnc3)cc2c1Nc1ccc(F)c(Cl)c1` as the compound, how does the IC50 [1] read?
Answer: 0.05 µM

Question: What about the IC50 (Monocyte) of the same compound?
Answer: 1.1 µM

Question: What about the IC50 (Blood) of the same compound?
Answer: > 20 µM

Question: With `Cn1ccnc1CNc1ccc2ncc(C#N)c(NC(C)(C)C)c2c1` as the compound, how does the IC50 [1] read?
Answer: 3 µM
